PLC-beta3 inh: human PLC-beta3 inhibitors, primary screen, biochemical, fluorescence; 1-phosphatidylinositol 4,5-bisphosphate phosphodiesterase beta-3 (Homo sapiens), Q01970; Purified PLC-beta3, fluorogenic substrate; inhibition, % at 12.2 µM; 370,000 compounds, 0.18% hits; AID 720704, 2013;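 note: 0% = median of compound wells on plate and 100% = full blocker control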
TbMetRS inhib: T. brucei MetRS inhibitors, primary screen, biochemical, luminescence | 360,000 compounds, 0.4% hits | methionyl-tRNA synthetase (Trypanosoma brucei brucei) | purified T. brucei MetRS, ATP depletion, Kinase-Glo luminescence | inhibition, % at 11.9 µM;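 active = inhibition above a per-plate cutoff of the control wells' mean inhibition plus 3 SD, cut at about 5.5% in these data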;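 note: 0% = DMSO wells median and 100% = median of wells with control inhibitor compound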
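Dosing: 11.9 µM single point; system: parasite MetRS enzyme; technique: luminescence of leftover ATP; times: 15 min enzyme-compound preincubation, 2 h reaction, 10 min detection, 25 °C; replicates: each compound tested once; read-out basis: percent inhibition relative to median high and low control wells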
ADAM17 inh: ADAM17 inhibitors, primary screen, biochemical, QFRET; Disintegrin and metalloproteinase domain-containing protein 17 (Homo sapiens), P78536; recombinant ADAM17, EDANS/DABCYL FRET peptide cleavage; inhibition, % at 6.95 µM; 370,000 compounds, 0.83% hits; AID 720648, 2013;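 active = inhibition above the mean of compounds lying between control limits plus 3 SD, set per campaign, cut at about 8.5% in these data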;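 note: 0% = DMSO-only wells as the low control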
ADAM10 inh: human ADAM10 inhibitors, primary screen, biochemical, QFRET, HTS; Disintegrin and metalloproteinase domain-containing protein 10 (Homo sapiens), O14672; 370,000 compounds, 0.62% hits; inhibition, % at 7 µM; recombinant ADAM10, EDANS/DABCYL FRET peptide cleavage, 3 h; AID 720582, 2013;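 active = inhibition above a per-campaign cutoff equal to the mean of compounds falling between control-based bounds plus 3 SD, cut at about 20% in these data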;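 note: 0% = DMSO wells while the 100% control is not disclosed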
Target sequence (O14672 214-748 limits assumed): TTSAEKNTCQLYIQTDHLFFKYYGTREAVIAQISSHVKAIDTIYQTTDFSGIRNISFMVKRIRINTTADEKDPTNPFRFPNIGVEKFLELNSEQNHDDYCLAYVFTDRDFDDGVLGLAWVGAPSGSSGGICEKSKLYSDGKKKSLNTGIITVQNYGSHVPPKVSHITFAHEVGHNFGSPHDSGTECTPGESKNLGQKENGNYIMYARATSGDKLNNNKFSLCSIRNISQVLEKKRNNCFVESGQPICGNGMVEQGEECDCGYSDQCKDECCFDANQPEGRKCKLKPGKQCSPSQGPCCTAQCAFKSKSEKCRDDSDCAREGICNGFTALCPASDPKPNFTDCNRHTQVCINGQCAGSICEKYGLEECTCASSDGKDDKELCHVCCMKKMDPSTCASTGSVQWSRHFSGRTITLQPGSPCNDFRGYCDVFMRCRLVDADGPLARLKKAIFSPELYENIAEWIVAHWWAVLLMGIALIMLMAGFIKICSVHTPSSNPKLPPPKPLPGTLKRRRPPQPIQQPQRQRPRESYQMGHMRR
PLC-gamma1 inh: PLC-gamma1 enzyme inhibitors, primary screen, biochemical, fluorescence, purified enzyme | 1-phosphatidylinositol 4,5-bisphosphate phosphodiesterase gamma-1 (Homo sapiens), P19174 | fluorogenic substrate | inhibition, % at 12.2 µM | 370,000 compounds, 0.84% hits | AID 720700, 2013; in the data active = inhibition above about 9.5%
PLCgamma1 ctr: PLC-gamma1 enzyme inhibitors, counter-screen for PLC-beta3 inhibitor project, biochemical, fluorescence; shares compounds with PLC-gamma1 inh; inhibition, % at 12.3 µM; 3,300 compounds, 3.1% hits; purified PLC-gamma1, fluorogenic substrate; in the data active = inhibition above about 9.5%
PLCb3 confirm: PLC-beta3 inhibitor confirmation, biochemical, fluorescence, purified enzyme; inhibition, % at 12.3 µM; 3,300 compounds, 1% hits; shares compounds with PLC-gamma1 inh; AID 743261, 2014; fluorogenic substrate fluorescence
Starred values were filed as active, the others as inactive. The list is not random: actives were taken first. Their share in the collection is about 2.3%. Cut-off read from the data, not from the text of the source, unless noted: active = inhibition above about 11%; inactive = the rest.

Results for O=C(Cn1c(=O)oc2ccccc21)Nc1ccc(Cl)cc1 ?
PLC-beta3 inh: -1; TbMetRS inhib: 1; ADAM17 inh: 7; ADAM10 inh: 1; PLC-gamma1 inh: 11*; PLCgamma1 ctr: -3; PLCb3 confirm: 4

How did O=S(=O)(c1ccc(Cl)cc1)c1cnc2ccccc2n1 do in these assays?
PLC-beta3 inh: -2; TbMetRS inhib: 0; ADAM17 inh: -2; ADAM10 inh: -6; PLC-gamma1 inh: 9.6*; PLCgamma1 ctr: 12*; PLCb3 confirm: -4

How did CCOC(=O)C1=CCC(c2ccc(Cl)cc2)N(S(=O)(=O)c2ccc(C)cc2)C1 (stereo unspecified) do in these assays?
PLC-beta3 inh: -7; TbMetRS inhib: -1; ADAM17 inh: 0; ADAM10 inh: -10; PLC-gamma1 inh: -2

How did Cc1csc(NC(=O)CSc2nnc(-c3ccc(Cl)cc3)n2N)n1 do in these assays?
PLC-beta3 inh: -6; TbMetRS inhib: 0; ADAM17 inh: -4; ADAM10 inh: -4; PLC-gamma1 inh: 10*; PLCgamma1 ctr: -3; PLCb3 confirm: 1

Results for O=C1OCc2cc(NS(=O)(=O)c3cccs3)ccc21 ?
PLC-beta3 inh: -1; TbMetRS inhib: 0; ADAM17 inh: 6; ADAM10 inh: -2; PLC-gamma1 inh: 10*; PLCgamma1 ctr: -2; PLCb3 confirm: -6

Results for O=S1(=O)CC(N2CCSCC2)CN1Cc1cn(Cc2cccc(C(F)(F)F)c2)nn1 (stereo unspecified) ?
PLC-beta3 inh: 5; TbMetRS inhib: 0; ADAM17 inh: -3; ADAM10 inh: -7; PLC-gamma1 inh: 0

How did CCc1ccc(NC(=O)C(=O)NCCN2CCN(S(C)(=O)=O)CC2)cc1 do in these assays?
PLC-beta3 inh: -1; TbMetRS inhib: 0; ADAM17 inh: 0; ADAM10 inh: -2; PLC-gamma1 inh: 12*; PLCgamma1 ctr: -4; PLCb3 confirm: -1

How did CC(C)C[C@@H](CN1CCC[C@@H]1CN1C(=S)NC[C@@H]1Cc1ccc(O)cc1)N1C[C@H](Cc2ccc(O)cc2)N(CC2CCCCC2)C1=S do in these assays?
PLC-beta3 inh: 2; TbMetRS inhib: 0; ADAM17 inh: 8; ADAM10 inh: -2; PLC-gamma1 inh: 2

How did CCOc1ncccc1C(=O)OCC(=O)c1c(N)n(C)c(=O)n(C)c1=O do in these assays?
PLC-beta3 inh: 11*; TbMetRS inhib: -2; ADAM17 inh: 3; ADAM10 inh: 7; PLC-gamma1 inh: 8; PLCgamma1 ctr: -6; PLCb3 confirm: -3

How did O=C(NC(=S)Nc1ccc(S(=O)(=O)Nc2nccs2)cc1)c1ccccc1 do in these assays?
PLC-beta3 inh: 1; TbMetRS inhib: 0; ADAM17 inh: 0; ADAM10 inh: 9; PLC-gamma1 inh: 6

How did O=C(OCc1ccccc1)N1CCC2CC1c1cc(N3CCN(S(=O)(=O)c4cccc5ccccc45)CC3)ccc12 (stereo unspecified) do in these assays?
PLC-beta3 inh: 4; TbMetRS inhib: 1; ADAM17 inh: -3; ADAM10 inh: -5; PLC-gamma1 inh: 1

What do the screens show for `O=c1c2[nH]c3ccccc3c2ncn1CCN1CCOCC1`?
PLC-beta3 inh: 6; TbMetRS inhib: 0; ADAM17 inh: -4; ADAM10 inh: 1; PLC-gamma1 inh: 9.6*; PLCgamma1 ctr: 1; PLCb3 confirm: -1

How did Cc1cn([C@H]2C[C@H](O)[C@@H](CCC(=O)NCCc3cccs3)O2)c(=O)[nH]c1=O do in these assays?
PLC-beta3 inh: 0; TbMetRS inhib: 0; ADAM17 inh: -4; ADAM10 inh: -15; PLC-gamma1 inh: -1

How did Cc1ccc(-c2nc(NCc3ccco3)c3ccccc3n2)cc1 do in these assays?
PLC-beta3 inh: -8; TbMetRS inhib: 0; ADAM17 inh: 8; ADAM10 inh: 7; PLC-gamma1 inh: -6

How did Cc1nnc(Nc2ccc(O)cc2)[nH]c1=O do in these assays?
PLC-beta3 inh: -2; TbMetRS inhib: 1; ADAM17 inh: -7; ADAM10 inh: -6; PLC-gamma1 inh: -3

Results for c1ccc(-c2nnc(SCC3CCCO3)nc2-c2ccccc2)cc1 (stereo unspecified) ?
PLC-beta3 inh: 4; TbMetRS inhib: 0; ADAM17 inh: 0; ADAM10 inh: 5; PLC-gamma1 inh: 1

How did N#CC(c1ccc(Cl)cc1)c1ccc(Cl)nn1 (stereo unspecified) do in these assays?
PLC-beta3 inh: 12*; TbMetRS inhib: 0; ADAM17 inh: 4; ADAM10 inh: 7; PLC-gamma1 inh: 8; PLCgamma1 ctr: -4; PLCb3 confirm: -1

Results for CC(=O)Nc1cccc(CP(=O)(c2ccccc2)c2ccccc2)c1 ?
PLC-beta3 inh: -1; TbMetRS inhib: 0; ADAM17 inh: 0; ADAM10 inh: 7; PLC-gamma1 inh: 13*; PLCgamma1 ctr: 1; PLCb3 confirm: 3

What do the screens show for `C[C@@H]1OC(C2CCCCC2)N(C)[C@H]2C[C@H]3c4cc(-c5ccc6c(c5)OCO6)ccc4CCN3C[C@@H]12` (stereo partly specified)?
PLC-beta3 inh: -2; ADAM17 inh: -3; ADAM10 inh: -2; PLC-gamma1 inh: -2

What do the screens show for `O=C(NCCc1ccc(F)cc1)Nc1ccccc1`?
PLC-beta3 inh: -3; TbMetRS inhib: 1; ADAM17 inh: -2; ADAM10 inh: 7; PLC-gamma1 inh: 1

How did Cc1ccccc1NC(=O)C1CC(=O)N(c2ccc3c4c(cccc24)CC3)C1 (stereo unspecified) do in these assays?
PLC-beta3 inh: 1; TbMetRS inhib: 0; ADAM17 inh: 0; ADAM10 inh: 5; PLC-gamma1 inh: 0

What do the screens show for `CCCOc1ccc(CNC(=S)Nc2ccccc2)cc1Cl`?
PLC-beta3 inh: -4; TbMetRS inhib: -1; ADAM17 inh: 4; ADAM10 inh: 9; PLC-gamma1 inh: 2

What do the screens show for `CC(CC(=O)Nc1ccc(Br)cc1F)S(=O)(=O)c1ccc2c(c1)NC(=O)CO2` (stereo unspecified)?
PLC-beta3 inh: -8; TbMetRS inhib: 1; ADAM17 inh: -4; ADAM10 inh: 1; PLC-gamma1 inh: 12*; PLCgamma1 ctr: -6; PLCb3 confirm: -3

Results for CN(C)c1nc(SCCOC(=O)COc2ccc(Cl)cc2Cl)nc(N(C)C)n1 ?
PLC-beta3 inh: 2; TbMetRS inhib: 0; ADAM17 inh: 5; ADAM10 inh: 14; PLC-gamma1 inh: 9.9*; PLCgamma1 ctr: -8; PLCb3 confirm: -6

Bioassay records: PubChem, The Scripps Research Institute Molecular Screening Center
